The values below come from ChEMBL document CHEMBL3091366, “New 5-Aryl-1H-imidazoles display in vitro antitumor activity against apoptosis-resistant cancer models, including melanomas, through mitochondrial targeting” (J Med Chem, 2013).

The subject of one experiment is PC-3. Nature of the experiment: Cytotoxicity against apoptotic-sensitive human PC3 cells assessed as growth inhibition after 72 hrs by MTT-based colorimetric assay. It counts as functional, cell-based. Summed up: (§1)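 MTT colorimetric assay, 72 h exposure to the fumarate salt. Read-out is reduction of MTT to formazan by living cells. IC50 is the concentration that reduces the whole cell population by 50%. Six replicates per condition. Where compounds were not tested on every line, apoptosis-sensitive lines were PC3, MCF-7, LoVo and B16F10, and apoptosis-resistant lines were U373, T98G, A549 and SK-MEL-28.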

A further experiment has as its system SK-MEL-28. Put plainly: Cytotoxicity against apoptotic-resistant human SK-MEL-28 cells assessed as growth inhibition after 72 hrs by MTT-based colorimetric assay. It counts as functional, cell-based. The essentials: as §1
(In general: Tetrazolium dyes change colour on reduction, which living cells bring about.)

A further experiment deals with A549. Nature of the experiment: Cytotoxicity against apoptotic-resistant human A549 cells assessed as growth inhibition after 72 hrs by MTT-based colorimetric assay. It counts as functional, cell-based. The essentials: as §1
The next experiment concerns MCF7. Nature of the experiment: Cytotoxicity against apoptotic-sensitive human MCF7 cells assessed as growth inhibition after 72 hrs by MTT-based colorimetric assay. It is filed as functional, cell-based. The essentials: as §1
A further experiment has as its system T98G. Put plainly: Cytotoxicity against apoptotic-resistant human T98G cells assessed as growth inhibition after 72 hrs by MTT-based colorimetric assay. It counts as functional, cell-based. The essentials: as §1
A further experiment has as its system LoVo. Put plainly: Cytotoxicity against apoptotic-sensitive human LoVo cells assessed as growth inhibition after 72 hrs by MTT-based colorimetric assay. It is filed as functional, cell-based. Summed up: as §1
Experiment [1] can be described thus: Cytotoxicity against apoptotic-resistant human U373 cells assessed as growth inhibition after 72 hrs by MTT-based colorimetric assay. It counts as functional, cell-based, U-373MG ATCC. The essentials: as §1

Values joined by “and” are separate entries in the source; they are usually repeats but may differ in a detail not shown here. Equal entries are not always repeated. Some results are limits rather than exact numbers.

In general, IC50 refers to the midpoint of a concentration-inhibition curve. For the compound `C=CCCOc1ncc(-c2ccccc2OC)n1C`, the IC50 is 25 µM in the experiment on PC-3 (Homo sapiens, PC-3, 72 h); 21 µM in the experiment on SK-MEL-28 (Homo sapiens, SK-MEL-28, 72 h); 22 µM with A549 (Homo sapiens, A549, 72 h); 27 µM in the experiment with MCF7 (Homo sapiens, MCF7, 72 h); 39 µM with T98G (Homo sapiens, T98G, 72 h); 24 µM in the experiment on LoVo (Homo sapiens, LoVo, 72 h). Moreover, the 50% inhibitory concentration (IC50) in experiment [1] (Homo sapiens, U373 MG, 72 h) was determined as 16 µM.
With `Cn1c2cnc1OCCCCCCCCOc1cc(F)ccc1-2`, the IC50 amounted to 46 µM in the experiment with PC-3 (Homo sapiens, PC-3, 72 h); 58 µM with SK-MEL-28 (Homo sapiens, SK-MEL-28, 72 h); 43 µM with A549 (Homo sapiens, A549, 72 h); 35 µM with MCF7 (Homo sapiens, MCF7, 72 h); 69 µM with T98G (Homo sapiens, T98G, 72 h); 32 µM in the experiment with LoVo (Homo sapiens, LoVo, 72 h). Besides, the IC50 in experiment [1] (Homo sapiens, U373 MG, 72 h) amounted to 70 µM.
Regarding `C=CCCCCOc1ccc(OC)cc1-c1cnc(OCCC=C)n1C`, the IC50 in the experiment on PC-3 (Homo sapiens, PC-3, 72 h) was 43 µM; with SK-MEL-28 (Homo sapiens, SK-MEL-28, 72 h), 62 µM; with A549 (Homo sapiens, A549, 72 h), 43 µM; in the experiment with MCF7 (Homo sapiens, MCF7, 72 h), 37 µM; in the experiment with T98G (Homo sapiens, T98G, 72 h), 74 µM; with LoVo (Homo sapiens, LoVo, 72 h), 33 µM. The IC50 in experiment [1] (Homo sapiens, U373 MG, 72 h) is 67 µM.
Turning to `C=CCCCCOc1ccccc1-c1cnc(OCCOCC=C)n1C`, the IC50 in the experiment on PC-3 (Homo sapiens, PC-3, 72 h) amounted to 36 µM; in the experiment with SK-MEL-28 (Homo sapiens, SK-MEL-28, 72 h) it was 59 µM; with A549 (Homo sapiens, A549, 72 h), 34 µM; in the experiment on MCF7 (Homo sapiens, MCF7, 72 h) it was 32 µM; in the experiment on T98G (Homo sapiens, T98G, 72 h), 65 µM; in the experiment with LoVo (Homo sapiens, LoVo, 72 h), 26 µM. In addition, in experiment [1] (Homo sapiens, U373 MG, 72 h), the IC50 was determined as 60 µM.
`Cn1c2cnc1OCCCCCCCCOc1ccc(F)cc1-2`: the IC50 in the experiment with PC-3 (Homo sapiens, PC-3, 72 h) was found to be 52 µM; with SK-MEL-28 (Homo sapiens, SK-MEL-28, 72 h) it was 72 µM; with A549 (Homo sapiens, A549, 72 h), 58 µM; in the experiment on MCF7 (Homo sapiens, MCF7, 72 h) it was 52 µM; in the experiment with T98G (Homo sapiens, T98G, 72 h), 77 µM; in the experiment with LoVo (Homo sapiens, LoVo, 72 h), 43 µM. Further, the half-maximal inhibitory concentration (IC50) in experiment [1] (Homo sapiens, U373 MG, 72 h) was determined as 73 µM.
For the compound `Cn1c2cnc1OCCCCCCCCCOc1ccccc1-2`, the IC50 with PC-3 (Homo sapiens, PC-3, 72 h) was found to be 61 µM; with SK-MEL-28 (Homo sapiens, SK-MEL-28, 72 h), 72 µM; with A549 (Homo sapiens, A549, 72 h) it was 69 µM; in the experiment on MCF7 (Homo sapiens, MCF7, 72 h), 71 µM; with T98G (Homo sapiens, T98G, 72 h), 74 µM; in the experiment with LoVo (Homo sapiens, LoVo, 72 h), 34 µM. In addition, in experiment [1] (Homo sapiens, U373 MG, 72 h), the IC50 turned out to be 78 µM.
As to `Cn1c2cnc1OCCCCCCCCOc1cc3ccccc3cc1-2`, the IC50 in the experiment on PC-3 (Homo sapiens, PC-3, 72 h) is 25 µM; in the experiment with SK-MEL-28 (Homo sapiens, SK-MEL-28, 72 h), 23 µM; in the experiment on A549 (Homo sapiens, A549, 72 h) it was 26 µM; in the experiment with MCF7 (Homo sapiens, MCF7, 72 h), 19 µM; with T98G (Homo sapiens, T98G, 72 h), 32 µM; with LoVo (Homo sapiens, LoVo, 72 h), 16 µM. The IC50 in experiment [1] (Homo sapiens, U373 MG, 72 h) came out at 24 µM.
Take `Cn1c2cnc1OCCCCCCCCOc1ccccc1-2` (single isomer, unassigned; atropisomer): the IC50 in the experiment on PC-3 (pc-3) was 49 µM and 57 µM; with SK-MEL-28 (sk-mel-28), 64 µM and 66 µM; with A549 (a549) it was 59 µM and 54 µM; with MCF7 (mcf7), 44 µM and 43 µM; with T98G (t98g) it was 75 µM and 92 µM; in the experiment with LoVo (lovo), 37 µM and 63 µM. Besides, the IC50 in experiment [1] (u-373mg atcc) was found to be 71 µM.
Regarding `C=CCCCCOc1ccccc1-c1cnc(S(=O)(=O)c2ccccc2)n1C`, the IC50 in the experiment with PC-3 (Homo sapiens, PC-3, 72 h) was 33 µM; with SK-MEL-28 (Homo sapiens, SK-MEL-28, 72 h), 38 µM; in the experiment with A549 (Homo sapiens, A549, 72 h) it was 38 µM; with MCF7 (Homo sapiens, MCF7, 72 h), 25 µM; with T98G (Homo sapiens, T98G, 72 h), 71 µM; in the experiment on LoVo (Homo sapiens, LoVo, 72 h) it was 27 µM. Further, the IC50 in experiment [1] (Homo sapiens, U373 MG, 72 h) stood at 63 µM.
With `Cn1c2cnc1OCCCCCCCCCCOc1ccccc1-2`, the IC50 with PC-3 (Homo sapiens, PC-3, 72 h) came to 31 µM; in the experiment on SK-MEL-28 (Homo sapiens, SK-MEL-28, 72 h), 31 µM; in the experiment with A549 (Homo sapiens, A549, 72 h), 48 µM; with MCF7 (Homo sapiens, MCF7, 72 h) it was 24 µM; with T98G (Homo sapiens, T98G, 72 h), 41 µM; in the experiment with LoVo (Homo sapiens, LoVo, 72 h), 33 µM. For the same compound, the IC50 in experiment [1] (Homo sapiens, U373 MG, 72 h) came out at 31 µM.
Take `C=CCCCCOc1ccccc1-c1cnc(NC(=O)CCCC=C)n1C`: the IC50 with PC-3 (Homo sapiens, PC-3, 72 h) amounted to 11 µM; in the experiment on SK-MEL-28 (Homo sapiens, SK-MEL-28, 72 h), 7 µM; in the experiment with A549 (Homo sapiens, A549, 72 h), 8 µM; with MCF7 (Homo sapiens, MCF7, 72 h), 22 µM; with T98G (Homo sapiens, T98G, 72 h), 22 µM; in the experiment on LoVo (Homo sapiens, LoVo, 72 h), 10 µM. Also, the IC50 in experiment [1] (Homo sapiens, U373 MG, 72 h) is 7 µM.
Regarding `C=CCCCCOc1cc2ccccc2cc1-c1cnc(OCCC=C)n1C`, the IC50 in the experiment with PC-3 (Homo sapiens, PC-3, 72 h) is 14 µM; in the experiment on SK-MEL-28 (Homo sapiens, SK-MEL-28, 72 h), 25 µM; in the experiment with A549 (Homo sapiens, A549, 72 h) it was 21 µM; with MCF7 (Homo sapiens, MCF7, 72 h) it was 25 µM; with T98G (Homo sapiens, T98G, 72 h) it was 32 µM; with LoVo (Homo sapiens, LoVo, 72 h), 25 µM. For the same compound, the IC50 in experiment [1] (Homo sapiens, U373 MG, 72 h) was determined as 27 µM.
In the case of `COc1ccccc1-c1cnc(OC)n1C`, the IC50 is above 100 µM in the experiment on PC-3 (Homo sapiens, PC-3, 72 h); above 100 µM with SK-MEL-28 (Homo sapiens, SK-MEL-28, 72 h); above 100 µM in the experiment on A549 (Homo sapiens, A549, 72 h); above 100 µM in the experiment on MCF7 (Homo sapiens, MCF7, 72 h); above 100 µM in the experiment with T98G (Homo sapiens, T98G, 72 h); 73 µM with LoVo (Homo sapiens, LoVo, 72 h). The IC50 in experiment [1] (Homo sapiens, U373 MG, 72 h) is above 100 µM.
As for `C=CCCCCOc1ccccc1-c1cnc(OCCCC=C)n1C`, the IC50 with PC-3 (Homo sapiens, PC-3, 72 h) came to 28 µM; in the experiment on SK-MEL-28 (Homo sapiens, SK-MEL-28, 72 h), 19 µM; in the experiment on A549 (Homo sapiens, A549, 72 h), 3 µM; in the experiment with MCF7 (Homo sapiens, MCF7, 72 h), 7 µM; with T98G (Homo sapiens, T98G, 72 h) it was 3 µM; in the experiment on LoVo (Homo sapiens, LoVo, 72 h) it was 4 µM. Further, in experiment [1] (Homo sapiens, U373 MG, 72 h), the IC50 is 5 µM.
